TMEM16A act – activators or potentiators of mouse TMEM16A chloride channel; Q8BHY3; HEK293 TMEM16A/YFP-H148Q/I152L, iodide quench fluorescence; stronger effect = lower value; B-score at 10 µM; actives 0.3% (n = 340,000); AID 623877;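 active = fluorescence-ratio B-score plate-corrected deviation score at least 3 library SD below zero, with starting fluorescence score within 5 deviations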;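 note: channel opened by trigger with iodide after compound preincubation; score built on the fluorescence ratio of max minus min over baseline; more negative score means more quench and so TMEM16A activation or potentiation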
IMP-1 inh – inhibitors of Pseudomonas aeruginosa IMP-1 metallo-beta-lactamase | purified IMP-1, nitrocefin hydrolysis, epi-absorbance fluorescence | inhibition, % at 5.6 µM | actives 0.45% (n = 290,000);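 active = inhibition above the mean plus 3 SD of all compounds in the same screening run, cut at about 4.5% in these data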;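 note: 0% = IMP-1 with DMSO and 100% = DMSO wells lacking enzyme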
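assay system = purified recombinant IMP-1 metallo-beta-lactamase enzyme | schedule = 15 min preincubation plus 25 min reaction at 25 °C | signal = Epi-absorbance fluorescence, 480 nm excitation, 530 nm emission | read-out basis = percent inhibition from optical density relative to buffer-blank wells | controls = IMP-1 with DMSO as 0%, enzyme-free DMSO as 100%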
CHT block – inhibitors of human choline transporter CHT | Q9GZV3 | CHT-expressing cells, membrane potential dye, choline response; stronger effect = lower value | B-score at 10 µM | actives 0.86% (n = 310,000) | AID 488975;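 active = B-score over 3 SD under the library average, and starting fluorescence ratio not unusually high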;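 note: choline stimulus applied at its EC90 after an EC20 pre-addition; B-score computed on integrated fluorescence ratio after choline addition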
Target sequence (Q9GZV3 whole entry, looked up): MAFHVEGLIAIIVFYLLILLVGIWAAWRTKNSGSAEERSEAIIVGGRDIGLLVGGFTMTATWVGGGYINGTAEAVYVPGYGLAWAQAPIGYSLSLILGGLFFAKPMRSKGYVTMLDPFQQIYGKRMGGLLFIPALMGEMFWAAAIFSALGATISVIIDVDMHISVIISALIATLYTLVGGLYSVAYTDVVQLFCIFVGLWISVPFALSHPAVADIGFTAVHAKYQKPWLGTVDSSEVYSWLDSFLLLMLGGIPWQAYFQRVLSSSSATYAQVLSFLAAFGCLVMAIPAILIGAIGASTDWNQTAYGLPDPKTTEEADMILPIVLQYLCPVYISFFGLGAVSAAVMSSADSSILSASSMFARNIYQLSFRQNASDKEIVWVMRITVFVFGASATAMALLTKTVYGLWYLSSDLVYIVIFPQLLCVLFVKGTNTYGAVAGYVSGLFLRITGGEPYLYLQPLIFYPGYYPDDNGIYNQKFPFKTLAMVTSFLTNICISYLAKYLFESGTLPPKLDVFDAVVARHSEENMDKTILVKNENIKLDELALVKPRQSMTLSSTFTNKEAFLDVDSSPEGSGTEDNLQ
ANO1 block – inhibitors of mouse TMEM16A calcium-activated chloride channel. HEK293 TMEM16A/YFP iodide influx fluorescence, ionomycin. actives 1.2% (n = 310,000). Q8BHY3. normalized B-score (activity score, 25-100; higher = stronger inhibition) at 10 µM. AID 588511;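 active = ratio plate-corrected score three or more library SD toward inhibition, starting fluorescence score within five deviations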;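 note: score derived from kinetic fluorescence span divided by baseline fluorescence per well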
VIM-2 inh – blocks Pseudomonas aeruginosa VIM-2 metallo-beta-lactamase | purified VIM-2, nitrocefin hydrolysis, epi-absorbance fluorescence | inhibition, % at 5.6 µM | actives 0.89% (n = 290,000);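 active = inhibition above the mean of all tested compounds plus 3 SD, cutoff set per screening run, cut at about 7.5% in these data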;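 note: red hydrolysis product quenches plate fluorescence so inhibitors raise well fluorescence; 0% = enzyme with DMSO and 100% = DMSO without enzyme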
CHT allo act – allosterically activates the human high affinity choline transporter; actives 0.49% (n = 310,000); CHT-expressing cells, membrane potential dye, choline EC20; stronger effect = higher value; LV-AA mutant CHT in HEK293 cells; Q9GZV3; AID 488977; B-score at 10 µM;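 active = initial fluorescence not abnormally high and integrated response B-score, plate-corrected, over 3 SD above library mean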
CHT inh conf – human CHT inhibition, confirmatory screen; shares compounds with CHT block; CHT-expressing cells, choline membrane potential dye; LV-to-AA substituted CHT, HEK293 cells; CHT activity remaining % of control (stronger effect = lower value), % at 10 µM; actives 70% (n = 2,400); AID 493221;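 active = choline transporter activity left, mean of duplicates at 10 µM, below buffer-only control mean minus 3 SD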;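 note: depolarization triggered by choline at its EC90 following an EC20 pre-addition; 0% = hemicholinium-3 full block and 100% = buffer-only control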
HEK293 CHT ctr – counter-screen for CHT inhibitors: effect in parental HEK293 cells; actives 4% (n = 2,400); membrane potential ratio readout (active if shifted either direction beyond buffer ±3SD; no single direction) at 10 µM; shares compounds with CHT block; membrane potential dye, choline response; active = decrease or increase beyond buffer ±3SD;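 note: parental cells lack the transporter so any hit is non-specific; ratio is peak minus trough fluorescence over baseline after EC90 choline challenge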
* marks the source's active call; other numbers are inactive results; i = inactive; / = no result given. In the library only some 3.4% were active in any assay of this set; here they are far more common.

SMILES	TMEM16A act	IMP-1 inh	CHT block	ANO1 block	VIM-2 inh	CHT allo act	CHT inh conf	HEK293 CHT ctr
Cc1cc2[nH]c(=O)c(=O)[nH]c2cc1S(=O)(=O)Nc1cccc(F)c1	i	-0.8	i	i	0.5	i	/	/
CN(CC(=O)Nc1ccc(N2CCOCC2)cc1)C(=O)C1CCCC1	i	-2.1	-8.27*	i	-4.8	i	i	i
COC(=O)c1sc(NC(=S)NNC(=O)c2c(Br)c(C)nn2C)c(C(=O)OC)c1C	i	-2.4	-5.57*	100*	-7.9	i	i	i
O=C(NCCc1ccccc1)c1ccc2c(=O)[nH]c3c(C(=O)NCC4CCCO4)sc(=S)n3c2c1 (configuration not stated)	i	-2.0	-10.3*	i	0.9	i	-19.4%*	i
COC(=O)c1ccccc1NC(=S)NC(=O)COc1ccccc1Cl	i	-5.4	i	i	-4.1	i	/	/
Nc1ccc(O)c2c1C(=O)c1ccccc1C2=O	i	-1.1	i	i	4.2	i	/	/
CC(OC(=O)Cc1ccsc1)C(=O)Nc1ccc(C(N)=O)cc1 (configuration not stated)	i	/	/	/	/	/	/	/
CN(CC(=O)Nc1ccccc1C(F)(F)F)C(=O)Cc1ccc(S(=O)(=O)N2CCOCC2)s1	i	/	i	i	/	i	/	/
O=[N+]([O-])c1ccc(NNC(=S)Nc2ccc(F)cc2)cc1	i	-0.8	-6.95*	100*	-4.3	i	i	i
CC(C)c1cc(CNC(=O)c2ccc(OC3CCN(Cc4ccccn4)CC3)cc2)on1	i	-2.9	i	i	-5.0	i	/	/
CCCc1nc(NCCO)c(C#N)c2c1CCCC2	i	-3.0	-8.02*	i	-0.2	i	i	i
CC1CCCCC1NC(=O)Cn1nnc(-c2ccc(Cl)cc2)n1 (configuration not stated)	i	-1.9	-6.29*	i	-4.0	i	66.2%*	i
COc1cccc(CNS(=O)(=O)c2ccc3c(c2)C(C)(C)C(=O)N3C)c1	i	-1.3	i	i	-2.2	i	/	/
Cc1c(C)n(CCc2ccccc2)c2ncnc(NN)c12	i	0.6	-6.1*	i	7.8*	i	61.1%*	i
CC(NC(=O)COC(=O)c1ccccc1SCC(=O)N1CCCC1)c1ccccc1 (configuration not stated)	i	/	i	i	/	i	/	/
CNc1cc(Cl)nc(SC)n1	i	-3.3	-11.7*	i	-2.5	i	-0.4%*	i
CN1CCN(S(=O)(=O)c2ccc(NC(=O)Nc3cccc(Cl)c3)cc2)CC1	i	-5.2	-8.11*	i	-1.9	i	28.6%*	i
CN1CCN(c2ccccc2NC(=O)c2ccc(F)cc2)CC1	i	-1.7	i	i	-1.7	i	/	/
O=C(COC(=O)[C@@H]1CC(O)CN1S(=O)(=O)c1ccc2c(c1)OCCO2)Nc1cc(F)ccc1F (some centres not stated)	i	/	/	/	/	/	/	/
O=C(Cn1c(=O)c2ccccc2n(CC(=O)N2CCCCC2)c1=O)N1CCCCC1	i	0.5	i	i	1.6	i	/	/
CC(=O)Nc1ccc(NC(=O)CN(C)S(=O)(=O)c2ccc3c(c2)CCC(=O)N3)cc1	i	-0.7	i	i	-5.1	i	/	/
COc1ccccc1NC(=O)OCC#CCOC(=O)Nc1ccccc1OC	i	-0.6	i	i	0.0	i	/	/
Cc1cc(OCC(=O)NCC(c2cccs2)N2CCOCC2)ccc1C(C)C (configuration not stated)	i	/	i	i	/	i	/	/
COC(=O)C1CN(C(=O)C(C)Oc2ccccc2Cl)c2ccccc2O1 (configuration not stated)	i	-0.6	-5.22*	i	1.4	i	71.1%*	i
CCC(C)[C@H](NS(=O)(=O)c1ccc(C)cc1)C(=O)N1CCC(C(=O)N[C@@H](Cc2ccccc2)C(=O)O)CC1 (some centres not stated)	i	-2.9	i	i	-1.1	i	/	/

Compound activity deposited in PubChem by several laboratories.
